From ChEMBL document CHEMBL3232716, “Tailoring cytotoxicity of antimicrobial peptidomimetics with high activity against multidrug-resistant Escherichia coli” (J Med Chem, 2014)
Converted amounts (≈) assume the structure as drawn. Square brackets hold non-standard residues; d marks the D form. Peptide text beside a SMILES is read from it. hArg = N=C(N)NCCCC[C@H](N)C(=O)O; Nspe = C[C@H](NCC(=O)O)c1ccccc1; Nphe = O=C(O)CNCc1ccccc1

Key:
[1] = Cytotoxicity against rat IEC-6 cells after 1 hr by MTS/PMS assay; format: cell-based; settings: IEC-6, 1 h
Outline: (§1)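 Monolayers (passage 4–10) grown ~21–25 h to ~90% confluence. Seeding per well: HeLa 8000, HepG2 23 000, NIH 3T3 22 000, IEC-6 16 000, Caco-2 25 000. Cells washed with HBSS/10 mM Hepes pH 7.4 and exposed 1 h at 37 °C, 50 rpm, to compound 0–2000 μM in culture medium. MTS 240 μg/mL/PMS 2.4 μg/mL for 1.5–4 h, A492. Viability referenced to SDS and untreated controls; IC50 from one biological replicate in triplicate.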

HeLa = assay: Cytotoxicity against human HeLa cells after 1 hr by MTS/PMS assay; format: cell-based; outline: as §1
Escherichia coli [2] = assay: Antibacterial activity against extended-spectrum beta-lactamase producing multidrug-resistant and colistin-susceptible Escherichia coli CTX-M-15 clinical isolate Aar 11 after 18 hrs by microdilution broth method; format: functional; settings: CTX-M-15, 18 h
[3] = Cytotoxicity against mouse NIH/3T3 cells after 1 hr by MTS/PMS assay; format: cell-based; settings: NIH3T3, 1 h; outline: as §1
Acinetobacter baumannii = assay: Antibacterial activity against multidrug-resistant Acinetobacter baumannii clinical isolate E2-1228625 after 18 hrs by microdilution broth method; format: functional; settings: clinical isolate E2-1228625, 18 h
Caco-2 = assay: Cytotoxicity against human Caco2 cells after 1 hr by MTS/PMS assay; format: cell-based; settings: Caco-2, 1 h; outline: as §1
Enterococcus faecium = assay: Antibacterial activity against vancomycin-resistant Enterococcus faecium ATCC 700221 after 18 hrs by microdilution broth method; settings: ATCC 700221, 18 h
HUVEC = assay: Cytotoxicity against HUVEC after 1 hr by MTS/PMS assay; format: cell-based; settings: Homo sapiens
Outline: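 HUVEC seeded at 15 000 cells/well on collagen-coated wells (0.6 μg/cm2), passage 4–10, grown to ~90% confluence over 21–25 h. Cells exposed to compound (0–2000 μM) in F-12K medium for 1 h at 37 °C. MTS 240 μg/mL with PMS 9.6 μg/mL in HBSS for 1.5–4 h, then A492. Viability referenced to 0.2% SDS and untreated cells; IC50 reported.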

HepG2 = assay: Cytotoxicity against human HepG2 cells after 1 hr by MTS/PMS assay; format: cell-based; settings: HepG2, 1 h; outline: as §1
Staphylococcus aureus = assay: Antibacterial activity against methicillin-resistant Staphylococcus aureus ATCC 33591 after 18 hrs by microdilution broth method; format: functional; settings: ATCC 33591, 18 h
Outline: (§2)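 CLSI broth microdilution. […] Incubated 35 °C in ambient air for 18 h. MIC taken as the lowest concentration with no visible growth versus the compound-free control. Reported as median and range of three independent biological replicates run on separate days.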

[4] = Binding affinity to synthetic POPC/POPG liposomal membrane at 20 uM by circular dichroism analysis; format: physicochemical; settings: artificial membrane
Outline: (§3)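 CD spectra recorded with 20 μM test compound and 2 mM liposomes in 10 mM Tris buffer, pH 7.5. Liposomes were roughly 100 nm: POPC/POPG 7:3 (bacterial model) or POPC/POPG/cholesterol 5:3:2 (mammalian model). Lipid concentration was standardized by enzymatic phospholipid colorimetric assay.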

Escherichia coli [5] = assay: Antibacterial activity against Escherichia coli ATCC 25922 after 18 hrs by microdilution broth method; format: functional; settings: ATCC 25922, 18 h; outline: as §2
Escherichia coli [6] = assay: Antibacterial activity against NDM-1 producing Escherichia coli clinical isolate 74859898 after 18 hrs by microdilution broth method; format: functional; settings: clinical isolate 74859898, 18 h
[7] = Binding affinity to cholesterol containing synthetic POPC/POPG liposomal membrane at 20 uM by circular dichroism analysis; format: physicochemical; settings: artificial membrane; outline: as §3

Structure (SMILES) | IC50 [1] [µM] | IC50 (HeLa) [µM] | MIC (Escherichia coli [2]) [µM] | IC50 [3] [µM] | MIC (Acinetobacter baumannii) [µM] | IC50 (Caco-2) [µM] | MIC (Enterococcus faecium) [µM] | IC50 (HUVEC) [µM] | IC50 (HepG2) [µM] | MIC (Staphylococcus aureus) [µM] | Activity [4] | MIC (Escherichia coli [5]) [µM] | MIC (Escherichia coli [6]) [µM] | Activity [7]
CC(=O)N[C@@H](CCCCNC(=N)N)C(=O)N(CCC(=O)N[C@@H](CCCCN)C(=O)N(CCC(=O)N[C@@H](CCCCNC(=N)N)C(=O)N(CCC(=O)N[C@@H](CCCCN)C(=O)N(CCC(=O)N[C@@H](CCCCNC(=N)N)C(=O)N(CCC(N)=O)Cc1ccccc1)Cc1ccccc1)Cc1ccccc1)Cc1ccccc1)Cc1ccccc1 | > 1000 | 508 | 16 (≈ 26.1 µg/mL) | 745 | 128 (≈ 209 µg/mL) | > 1000 | 128 (≈ 209 µg/mL) | > 1000 | 943 | 64 (≈ 104 µg/mL) | Not Active | 8 (≈ 13.1 µg/mL) | 8 (≈ 13.1 µg/mL) | Not Active
CC(=O)N[C@@H](CCCCN)C(=O)N(CCC(=O)N[C@@H](CCCCNC(=N)N)C(=O)N(CCC(=O)N[C@@H](CCCCN)C(=O)N(CCC(=O)N[C@@H](CCCCNC(=N)N)C(=O)N(CCC(=O)N[C@@H](CCCCN)C(=O)N(CCC(=O)N[C@@H](CCCCNC(=N)N)C(=O)N(CCC(N)=O)Cc1ccccc1)Cc1ccccc1)Cc1ccccc1)Cc1ccccc1)Cc1ccccc1)Cc1ccccc1 | 457 | 228 | 1 (≈ 1.92 µg/mL) | 362 | 16 (≈ 30.7 µg/mL) | > 1000 | 32 (≈ 61.5 µg/mL) | > 1000 | 321 | 32 (≈ 61.5 µg/mL) | Not Active | 1 (≈ 1.92 µg/mL) | 1 (≈ 1.92 µg/mL) | Not Active
CC(=O)N[C@@H](CCCCNC(=N)N)C(=O)N(CCC(=O)N[C@@H](CCCCN)C(=O)N(CCC(=O)N[C@@H](CCCCNC(=N)N)C(=O)N(CCC(=O)N[C@@H](CCCCN)C(=O)N(CCC(=O)N[C@@H](CCCCNC(=N)N)C(=O)N(CCC(N)=O)[C@@H](C)c1ccccc1)[C@@H](C)c1ccccc1)[C@@H](C)c1ccccc1)[C@@H](C)c1ccccc1)[C@@H](C)c1ccccc1 | 186 | 136 | 8 (≈ 13.6 µg/mL) | 237 | 64 (≈ 109 µg/mL) | > 1000 | 64 (≈ 109 µg/mL) |  | 185 | 16 (≈ 27.2 µg/mL) | Not Active | 8 (≈ 13.6 µg/mL) | 8 (≈ 13.6 µg/mL) | Not Active
CC(=O)N[C@@H](CCCCN)C(=O)N(CCC(=O)N[C@@H](CCCCNC(=N)N)C(=O)N(CCC(=O)N[C@@H](CCCCN)C(=O)N(CCC(=O)N[C@@H](CCCCNC(=N)N)C(=O)N(CCC(=O)N[C@@H](CCCCN)C(=O)N(CCC(=O)N[C@@H](CCCCNC(=N)N)C(=O)N(CCC(N)=O)[C@@H](C)c1ccccc1)[C@@H](C)c1ccccc1)[C@@H](C)c1ccccc1)[C@@H](C)c1ccccc1)[C@@H](C)c1ccccc1)[C@@H](C)c1ccccc1 | 147 | 39 | 4 (≈ 8.02 µg/mL) | 135 | 8 (≈ 16 µg/mL) | 330 | 16 (≈ 32.1 µg/mL) | 497 | 100 | 16 (≈ 32.1 µg/mL) | Not Active | 2 (≈ 4.01 µg/mL) | 2 (≈ 4.01 µg/mL) | Not Active
CC(=O)N[C@@H](CCCCN)C(=O)N(CCC(=O)N[C@@H](CCCCNC(=N)N)C(=O)N(CCC(=O)N[C@@H](CCCCN)C(=O)N(CCC(=O)N[C@@H](CCCCNC(=N)N)C(=O)N(CCC(=O)N[C@@H](CCCCN)C(=O)N(CCC(=O)N[C@@H](CCCCNC(=N)N)C(=O)N(CCC(=O)N[C@@H](CCCCN)C(=O)N(CCC(N)=O)[C@@H](C)c1ccccc1)[C@@H](C)c1ccccc1)[C@@H](C)c1ccccc1)[C@@H](C)c1ccccc1)[C@@H](C)c1ccccc1)[C@@H](C)c1ccccc1)[C@@H](C)c1ccccc1 | 80 | 26 | 2 (≈ 4.62 µg/mL) | 89 | 2 (≈ 4.62 µg/mL) | 197 | 4 (≈ 9.24 µg/mL) | 236 | 48 | 8 (≈ 18.5 µg/mL) | Not Active | 2 (≈ 4.62 µg/mL) | 2 (≈ 4.62 µg/mL) | Not Active
CC(=O)N[C@@H](CCCCN)C(=O)N(CC(=O)N[C@@H](CCCCNC(=N)N)C(=O)N(CC(=O)N[C@@H](CCCCN)C(=O)N(CC(=O)N[C@@H](CCCCNC(=N)N)C(=O)N(CC(=O)N[C@@H](CCCCN)C(=O)N(CC(=O)N[C@@H](CCCCNC(=N)N)C(=O)N(CC(=O)N[C@@H](CCCCN)C(=O)N(CC(N)=O)Cc1ccccc1)Cc1ccccc1)Cc1ccccc1)Cc1ccccc1)Cc1ccccc1)Cc1ccccc1)Cc1ccccc1 (Ac-K[Nphe][hArg][Nphe]K[Nphe][hArg][Nphe]K[Nphe][hArg][Nphe]K[Nphe]-NH2) | 319 | 99 | 1 (≈ 2.11 µg/mL) | 254 | 4 (≈ 8.45 µg/mL) | > 1000 | 8 (≈ 16.9 µg/mL) | 418 | 378 | 32 (≈ 67.6 µg/mL) | Not Active | 1 (≈ 2.11 µg/mL) | 1 (≈ 2.11 µg/mL) | Not Active
CC(=O)N[C@@H](CCCCN)C(=O)N(CC(=O)N[C@@H](CCCCNC(=N)N)C(=O)N(CC(=O)N[C@@H](CCCCN)C(=O)N(CC(=O)N[C@@H](CCCCNC(=N)N)C(=O)N(CC(=O)N[C@@H](CCCCN)C(=O)N(CC(=O)N[C@@H](CCCCNC(=N)N)C(=O)N(CC(N)=O)[C@@H](C)c1ccccc1)[C@@H](C)c1ccccc1)[C@@H](C)c1ccccc1)[C@@H](C)c1ccccc1)[C@@H](C)c1ccccc1)[C@@H](C)c1ccccc1 (Ac-K[Nspe][hArg][Nspe]K[Nspe][hArg][Nspe]K[Nspe][hArg][Nspe]-NH2) | 67 | 52 | 4 (≈ 7.69 µg/mL) | 121 | 2 (≈ 3.84 µg/mL) | 376 | 2 (≈ 3.84 µg/mL) | 351 | 77 | 16 (≈ 30.7 µg/mL) | Not Active | 2 (≈ 3.84 µg/mL) | 2 (≈ 3.84 µg/mL) | Not Active
CO/N=C(\C(=O)N[C@@H]1C(=O)N2C(C(=O)O)=C(COC(C)=O)CS[C@H]12)c1csc(N)n1 [CEFOTAXIME] |  |  | > 128 |  | > 128 |  | > 128 |  |  | > 128 |  | < 0.125 | > 128 | 
O=C(O)c1cn(C2CC2)c2cc(N3CCNCC3)c(F)cc2c1=O [CIPROFLOXACIN] |  |  |  |  |  |  |  |  |  | 0.25 (≈ 0.0828 µg/mL) |  | < 0.125 |  | 
CC[C@H](C)[C@H](NC(=O)CN)C(=O)NCC(=O)N[C@@H](C)C(=O)N[C@H](C(=O)N[C@@H](CC(C)C)C(=O)N[C@@H](CCCCN)C(=O)N[C@H](C(=O)N[C@@H](CC(C)C)C(=O)N[C@H](C(=O)N[C@H](C(=O)NCC(=O)N[C@@H](CC(C)C)C(=O)N1CCC[C@H]1C(=O)N[C@@H](C)C(=O)N[C@@H](CC(C)C)C(=O)N[C@H](C(=O)N[C@@H](CO)C(=O)N[C@@H](Cc1c[nH]c2ccccc12)C(=O)N[C@H](C(=O)N[C@@H](CCCCN)C(=O)N[C@@H](CCCNC(=N)N)C(=O)N[C@@H](CCCCN)C(=O)N[C@@H](CCCNC(=N)N)C(=O)N[C@@H](CCC(N)=O)C(=O)N[C@@H](CCC(N)=O)C(N)=O)[C@@H](C)CC)[C@@H](C)CC)[C@@H](C)O)[C@@H](C)O)C(C)C)C(C)C [MELITTIN] |  | 1.9 |  |  |  | 4.5 |  |  | 2.5 |  |  |  |  | 
CN[C@H](CC(C)C)C(=O)N[C@H]1C(=O)N[C@@H](CC(N)=O)C(=O)N[C@H]2C(=O)N[C@H]3C(=O)N[C@H](C(=O)N[C@H](C(=O)O)c4cc(O)cc(O)c4-c4cc3ccc4O)[C@H](O)c3ccc(c(Cl)c3)Oc3cc2cc(c3O[C@@H]2O[C@H](CO)[C@@H](O)[C@H](O)[C@H]2O[C@H]2C[C@](C)(N)[C@H](O)[C@H](C)O2)Oc2ccc(cc2Cl)[C@H]1O [VANCOMYCIN] |  |  | > 128 |  | > 128 |  | 128 (≈ 186 µg/mL) |  |  | 0.5 (≈ 0.725 µg/mL) |  | > 128 | > 128 | 
